No end group written: not given here.
Experiments:
E. coli O18:K1:H7 Bort = experiment: MIC, microdilution susceptibility test; format: cell-based, Escherichia coli; conditions: strain used in peritonitis model; Mueller–Hinton broth
Procedure, shortened: (§1)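 Strains were stored at −80 °C and subcultured in LB broth before use. MIC was determined by broth microdilution following NCCLS guidelines in Mueller–Hinton broth with logarithmic-phase bacteria. Values are the mean of at least four independent experiments.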

P. aeruginosa ATCC 27853 = experiment: MIC, microdilution susceptibility test; format: cell-based, Pseudomonas aeruginosa; conditions: strain used in peritonitis model; Mueller–Hinton broth
Procedure, shortened: as §1

S. aureus MRSA = experiment: MIC, microdilution susceptibility test; format: cell-based, Staphylococcus aureus; conditions: strain used in peritonitis model; Mueller–Hinton broth
Procedure, shortened: as §1

Vero76 cells = experiment: Peptide cytotoxicity, neutral red uptake assay; format: cell-based; conditions: for Cell survival: 30 min at 37°C, neutral red uptake after 48 h, uninfected cells
Procedure, shortened: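 Confluent uninfected Vero76 monolayers (MEM, 10% FCS, penicillin/streptomycin) were exposed to test peptide (0.5–50 μM range, in MEM) for 30 min at 37 °C, 5% CO2. Cells were washed and kept 48 h in growth medium, then given 50 μg/ml neutral red for 3 h. They were fixed in formaldehyde/CaCl2, the dye was extracted with acidified ethanol, and A550 was read. Triplicates, two experiments.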

mammalian cells = conditions: cited from earlier work
[1] = system: Gram-negative and -positive clinical isolates; experiment: MIC, microdilution susceptibility test, whole panel of clinical isolates; format: cell-based; conditions: 53 bacterial isolates incl. antibiotic-resistant strains
Procedure, shortened: as §1

Gram-positive strains = experiment: MIC, microdilution susceptibility test, Gram-positive isolates; format: cell-based; conditions: Gram-positive strains (Fig. 1 and Table 2)
Procedure, shortened: as §1

[2] = system: human herpes simplex virus type 1 (HSV-1); experiment: Virus yield inhibition assay; format: cell-based, HSV-1 in Vero76 cells; conditions: mean of two independent experiments in triplicate
Procedure, shortened: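 Confluent Vero76 monolayers were infected with 10^4 […] HSV-1 together with test peptide in MEM for 30 min at 37 °C, washed with PBS, and incubated 24 h. They were freeze-thawed three times. Ten-fold supernatant dilutions were adsorbed 1 h onto fresh monolayers under a 0.8% carboxymethylcellulose/2% FCS overlay for 3 days. Plaques were stained with crystal violet and counted as % inhibition versus untreated controls. Triplicates, repeated.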

[3] = system: A. baumannii and P. aeruginosa; experiment: MIC, microdilution susceptibility test; format: cell-based, Acinetobacter baumanni, Pseudomonas aeruginosa; conditions: clinical isolates (Fig. 2)
Procedure, shortened: as §1

Gram-negative species = experiment: MIC, microdilution susceptibility test, Gram-negative isolates; format: cell-based; conditions: Gram-negative species (Fig. 2 and Table 2)
Procedure, shortened: as §1

In vivo toxicity, i.v. = experiment: In vivo toxicity, i.v.; design: species or system male Balb/c mice; conditions: single dose, Litchfield and Wilcoxon
Procedure, shortened: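 Male Balb/c mice (about 20 g, 4 weeks old) received a single i.v. injection of increasing doses of test peptide in sterile PBS, with vehicle-only controls. Behaviour and survival were monitored for 7 days. LD50 was calculated by the Litchfield–Wilcoxon method.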

[4] = 12 mg/kg peptide i.v.; cited from earlier work

GGLRSLGRKILRAWKKYG-NH2 [BMAP-28(1–18)]
MIC (E. coli O18:K1:H7 Bort): 2 µM
MIC (P. aeruginosa ATCC 27853): 2 µM
MIC (S. aureus MRSA): 4 to 8 µM
toxicity to Vero cells (Vero76 cells; 5 μM peptide): not toxic
cytotoxic and haemolytic activities (mammalian cells): virtually devoid

GGLRSLGRKILRAWKKYGPIIVPIIRI-NH2 [BMAP-28]
MIC (E. coli O18:K1:H7 Bort): 2 µM
MIC (P. aeruginosa ATCC 27853): 2 µM
MIC (S. aureus MRSA): 2 µM
MIC values in most cases [1]: 1 to 8 µM
MIC values (Gram-positive strains): 1 to 8 µM
Cell survival (Vero76 cells; 0.5 μM peptide): 100%
cells taking up the neutral red dye (cytotoxicity) (Vero76 cells; 5 μM peptide): 17%
Cell survival (Vero76 cells; 5 μM peptide): 83%
Cell survival (Vero76 cells; 50 μM peptide): 5%
Virus yield inhibition ([2]; 0.5 μM peptide): 10%
Virus yield inhibition ([2]; 5 μM peptide): 72%
concentration range toxic to mammalian cells (mammalian cells): above 10 μM

GGLRSLGRKILRAWKKYGPQATPATRQ-NH2 [mBMAP-28]
MIC (E. coli O18:K1:H7 Bort): 2 µM
MIC (P. aeruginosa ATCC 27853): 2 µM
MIC (S. aureus MRSA): >32 µM
MIC values (Gram-positive strains): > 32 µM
MICs [3]: 0.25 to 1 µM

GRFKRFRKKFKKLFKKLS-NH2 [BMAP-27(1–18)]
MIC (E. coli O18:K1:H7 Bort): 8 µM
MIC (P. aeruginosa ATCC 27853): 2 µM
MIC (S. aureus MRSA): 4 to 8 µM
cytotoxic and haemolytic activities (mammalian cells): virtually devoid

GRFKRFRKKFKKLFKKLSPVIPLLHL-NH2 [BMAP-27]
MIC (E. coli O18:K1:H7 Bort): 0.5 µM
MIC (P. aeruginosa ATCC 27853): 1 µM
MIC (S. aureus MRSA): 4 µM
MIC values in most cases [1]: 1 to 8 µM
MIC values (Gram-negative species): 1 to 2 µM
cytotoxicity to Vero cells (Vero76 cells; lowest peptide concentration tested (range 0.5–50 μM)): cytotoxic even at the lowest peptide concentration tested
LD50 (In vivo toxicity, i.v.): 10 mg/kg
concentration range toxic to mammalian cells (mammalian cells): above 10 μM

ILRAWKKYGPIIVPIIRI-NH2 [BMAP-28(10–27)]
MIC (E. coli O18:K1:H7 Bort): 2 µM
MIC (P. aeruginosa ATCC 27853): 8 µM
MIC (S. aureus MRSA): 8 µM

indolicidin: a bovine cathelicidin peptide (ILPWKWPWWPWRR; ends and bridges not checked; UniProt P33046 131-143, looked up)
toxicity to mice when injected i.v. [4]: all treated animals died
